pKi: −log10 of the molar value.

The values that follow come from ChEMBL document CHEMBL1949672 (J Med Chem, 2012).

The target in assay [1] is T1, Adenosine receptor A3 (Homo sapiens, UniProt P0DMS8).
T1 sequence (P0DMS8 whole entry): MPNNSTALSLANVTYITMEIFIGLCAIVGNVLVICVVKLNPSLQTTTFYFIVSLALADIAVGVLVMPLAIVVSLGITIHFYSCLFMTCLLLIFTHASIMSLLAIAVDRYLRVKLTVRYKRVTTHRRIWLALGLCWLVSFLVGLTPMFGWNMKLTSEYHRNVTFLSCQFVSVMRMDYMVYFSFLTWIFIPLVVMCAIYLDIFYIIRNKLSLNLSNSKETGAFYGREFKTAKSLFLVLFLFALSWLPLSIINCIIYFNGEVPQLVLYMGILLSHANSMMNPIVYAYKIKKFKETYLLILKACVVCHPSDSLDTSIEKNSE
Description: Displacement of [125I]N6-(4-amino-3-iodobenzyl)adenosine-5'-N-methyluronamide from human A3 adenosine receptor expressed in CHO cell membranes after 60 mins.

The target of assay [2] is T2, Adenosine receptor A1 (Homo sapiens, UniProt P30542).
T2 sequence (P30542 whole entry): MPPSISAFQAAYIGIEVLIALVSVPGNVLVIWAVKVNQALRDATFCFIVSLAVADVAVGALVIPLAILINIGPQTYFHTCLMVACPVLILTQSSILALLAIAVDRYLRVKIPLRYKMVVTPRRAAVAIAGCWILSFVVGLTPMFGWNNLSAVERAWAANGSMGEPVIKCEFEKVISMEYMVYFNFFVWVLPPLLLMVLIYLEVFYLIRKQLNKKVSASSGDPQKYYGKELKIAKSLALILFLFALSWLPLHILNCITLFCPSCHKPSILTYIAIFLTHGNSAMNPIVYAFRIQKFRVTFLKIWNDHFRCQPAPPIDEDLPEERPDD
Kind of assay: Displacement of [3H]N6-phenylisopropyladenosine from human A1 adenosine receptor expressed in CHO cell membranes after 60 mins. Summed up: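 Membranes (40 µg/tube) from CHO cells stably expressing human A1 AR were incubated with 1 nM [3H]R-PIA in 50 mM Tris·HCl pH 7.4 with 10 mM MgCl2, at 25°C for 60 min. Nonspecific binding was defined with 10 µM CPA.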

Assay [3] has as its target T3, Adenosine receptor A2a (Homo sapiens, UniProt P29274). Description: Displacement of [3H]2-[p-(2-carboxyethyl)phenylethylamino]-5'-N-ethylcarboxamido-adenosine from human A2A adenosine receptor expressed in HEK293 cell membranes after 60 mins.
In assay [4] the target is T3, Adenosine receptor A2a. Kind of assay: Agonist activity at human A2A adenosine receptor expressed in CHO cells assessed as stimulation of forskolin-induced cAMP production at 10 uM preincubated for 45 mins prior forskolin treatment measured after 15 mins by liquid scintillation spectrometry relative to 2-[p-(2-carboxyethyl)phenylethylamino]-5'-N-ethylcarboxamido-adenosine. Type of assay: functional, cell-based. Summed up: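 CHO cells expressing human A2A AR; test compound at a single concentration of 10 µM; cyclic AMP production measured and expressed as mean percentage of the response to the full agonist CGS21680 (10 µM).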

The nature of assay [5]: Displacement of [1251]PAPAAPEC from A2A adenosine receptor expressed in bovine striatal membranes after 1 hr by gamma counting. Type of assay: cell membranes, Bos taurus, Striatum, Membrane.
Assay [6] deals with T3, Adenosine receptor A2a. Description: Binding affinity to A2A adenosine receptor.

T3 sequence (P29274 whole entry): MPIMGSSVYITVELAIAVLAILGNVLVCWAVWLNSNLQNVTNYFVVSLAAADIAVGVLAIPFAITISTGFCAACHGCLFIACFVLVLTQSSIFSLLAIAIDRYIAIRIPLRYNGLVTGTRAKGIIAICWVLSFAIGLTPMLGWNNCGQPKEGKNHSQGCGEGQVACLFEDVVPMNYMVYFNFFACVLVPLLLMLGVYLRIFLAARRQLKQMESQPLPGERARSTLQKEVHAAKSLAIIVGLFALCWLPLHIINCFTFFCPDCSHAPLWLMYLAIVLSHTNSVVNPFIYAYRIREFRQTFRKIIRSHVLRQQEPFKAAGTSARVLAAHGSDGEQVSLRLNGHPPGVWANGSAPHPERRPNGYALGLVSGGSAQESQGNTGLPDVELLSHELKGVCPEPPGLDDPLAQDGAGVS

Take `CCNC(=O)[C@H]1O[C@@H](n2cnc3c(N)nc(NCCc4ccc(CCC(=O)N[C@@H](CC(=O)O)C(=O)O)cc4)nc32)[C@H](O)[C@@H]1O`: the pKi was 5.84 in assay [1], 5.72 in assay [2] and 6.74 in assay [3]. For the same compound, the Emax in assay [4] is 94.8%.

In the case of `CCNC(=O)[C@H]1O[C@@H](n2cnc3c(N)nc(NCCc4ccc(CCC(=O)N[C@@H](CCCNC(=N)N)C(=O)O)cc4)nc32)[C@H](O)[C@@H]1O`, in assay [4], the Emax came to 94.5%.

`CCNC(=O)[C@H]1O[C@@H](n2cnc3c(N)nc(NCCc4ccc(CCC(=O)N[C@H](CC(=O)O)C(=O)O)cc4)nc32)[C@H](O)[C@@H]1O`: the figures for the pKi in assay [1], in assay [2] and in assay [3] were 6.10, 5.93 and 6.96, respectively. Further, in assay [4], the Emax came to 94.3%.

For `CCNC(=O)[C@H]1O[C@@H](n2cnc3c(N)nc(NCCc4ccc(CCC(=O)N[C@H](Cc5ccccc5)C(=O)OC)cc4)nc32)[C@H](O)[C@@H]1O`, the figures for the pKi in assay [2] and in assay [3] were 5.91 and 7.07, respectively. The Emax in assay [4] was 92.6%.

Regarding `CCNC(=O)[C@H]1O[C@@H](n2cnc3c(N)nc(NCCc4ccc(CCC(=O)NCCNC(=S)Nc5ccc(N=C=S)cc5)cc4)nc32)[C@H](O)[C@@H]1O`, the pKi in assay [5] was 8.15.

In the case of `CCNC(=O)[C@H]1O[C@@H](n2cnc3c(N)nc(NCCc4ccc(CCC(=O)N[C@@H](Cc5c[nH]cn5)C(=O)O)cc4)nc32)[C@H](O)[C@@H]1O`, in assay [4], the Emax is 105%.

In the case of `CCNC(=O)[C@H]1O[C@@H](n2cnc3c(N)nc(NCCc4ccc(CCC(=O)N[C@@H](CCCN=C(N)N)C(=O)O)cc4)nc32)[C@H](O)[C@@H]1O`, the values for the pKi in assay [1], in assay [2] and in assay [3] were 6.21, 5.95 and 7.00, respectively.

Consider `CCNC(=O)[C@H]1O[C@@H](n2cnc3c(N)nc(NCCc4ccc(CCC(=O)N[C@H](Cc5c[nH]c6ccccc56)C(=O)OC)cc4)nc32)[C@H](O)[C@@H]1O`, for which the negative logarithm of the Ki (pKi) in assay [1] is 6.60; in assay [2], 5.79; in assay [3], 6.89. Further, the Emax in assay [4] was found to be 119%.

Take `O=C(NCCN1CCCCC1)c1nc(NCC(c2ccccc2)c2ccccc2)c2ncn([C@@H]3O[C@H](CO)[C@@H](O)[C@H]3O)c2n1`: the pKi in assay [6] is 7.70.

On to `CCNC(=O)[C@H]1O[C@@H](n2cnc3c(N)nc(NCCc4ccc(CCC(=O)N[C@@H](Cc5ccccc5)C(=O)OC)cc4)nc32)[C@H](O)[C@@H]1O`, for which the pKi was 5.97 in assay [2] and 6.80 in assay [3]. The Emax in assay [4] came to 111%.

Turning to `CCNC(=O)[C@H]1O[C@@H](n2cnc3c(N)nc(NCCc4ccc(CCC(=O)N[C@H](Cc5c[nH]cn5)C(=O)O)cc4)nc32)[C@H](O)[C@@H]1O`, the pKi in assay [1] is 6.49; in assay [2] it was 6.46; in assay [3], 7.40. Besides, in assay [4], the Emax was 106%.

Turning to `CCNC(=O)[C@H]1O[C@@H](n2cnc3c(N)nc(NCCc4ccc(CCC(=O)N[C@H](CCCN=C(N)N)C(=O)O)cc4)nc32)[C@H](O)[C@@H]1O`, the pKi in assay [1] is 6.66; in assay [2] it was 6.00; in assay [3] it was 7.30.

For `CCNC(=O)[C@H]1O[C@@H](n2cnc3c(N)nc(NCCc4ccc(CCC(=O)N[C@@H](Cc5cnc[nH]5)C(=O)O)cc4)nc32)[C@H](O)[C@@H]1O`, the pKi in assay [1] is 6.08; in assay [2] it was 6.00; in assay [3] it was 6.96.

For the compound `CCNC(=O)[C@H]1O[C@@H](n2cnc3c(N)nc(NCCc4ccc(CCC(=O)N[C@@H](Cc5c[nH]c6ccccc56)C(=O)OC)cc4)nc32)[C@H](O)[C@@H]1O`, the pKi was 6.85 in assay [1], 5.78 in assay [2] and 7.06 in assay [3]. In addition, in assay [4], the Emax was determined as 104%.

Regarding `CCNC(=O)[C@H]1O[C@@H](n2cnc3c(N)nc(NCCc4ccc(CCC(=O)N[C@@H](Cc5ccccc5)C(=O)O)cc4)nc32)[C@H](O)[C@@H]1O`, the pKi in assay [1] was 6.59; in assay [2], 6.19; in assay [3], 7.20. Besides, the maximal response (Emax) in assay [4] worked out at 103%.

On to `CCNC(=O)[C@H]1O[C@@H](n2cnc3c(N)nc(NCCc4ccc(CCC(=O)N[C@H](Cc5c[nH]c6ccccc56)C(=O)O)cc4)nc32)[C@H](O)[C@@H]1O`, for which the pKi in assay [1] is 6.28; in assay [2], 5.67; in assay [3], 6.89. In addition, the Emax in assay [4] worked out at 113%.

In assay [6], `COc1cc(OC)cc([C@@H](CNc2ncnc3c2ncn3[C@@H]2O[C@H](CO)[C@@H](O)[C@H]2O)c2ccccc2C)c1` gave a pKi of 6.77.

As for `CCNC(=O)[C@H]1O[C@@H](n2cnc3c(N)nc(NCCc4ccc(CCC(=O)N[C@H](CCCNC(=N)N)C(=O)O)cc4)nc32)[C@H](O)[C@@H]1O`, in assay [4], the Emax worked out at 94.7%.

`CCNC(=O)[C@H]1C[C@@H](n2cnc3c(N[C@H](CC)Cc4sccc4Cl)ccnc32)[C@H](O)[C@@H]1O` had a pKi in assay [6] of 7.25.

For `CCNC(=O)[C@H]1O[C@@H](n2cnc3c(N)nc(NCCc4ccc(CCC(=O)N[C@@H](Cc5c[nH]c6ccccc56)C(=O)O)cc4)nc32)[C@H](O)[C@@H]1O`, the pKi is 6.70 in assay [1], 5.97 in assay [2] and 7.14 in assay [3]. In assay [4], the Emax turned out to be 95.8%.

With `CCNC(=O)[C@H]1O[C@@H](n2cnc3c(N)nc(NCCc4ccc(CCC(=O)N[C@H](Cc5ccccc5)C(=O)O)cc4)nc32)[C@H](O)[C@@H]1O`, the values for the pKi in assay [1], in assay [2] and in assay [3] were 6.85, 6.26 and 7.47, respectively. Besides, the Emax in assay [4] worked out at 93.4%.
